High-throughput results deposited in PubChem by several laboratories.
Sampled rows, rich in hits. Any-hit rate of the full collection: about 4.9%.
STAT3 activator = STAT3 signaling activation; activation (% of control), % at 5.6 µM; U3A cells, IL-6 STAT3-luciferase reporter, luminescence; 100% = signal with IL-6 EC80 alone; 190,000 compounds, 0.91% hits;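 active means activation above the screen-wide mean of compound activation plus 3 SD, cut at about 130% in these data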
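Material: STAT3-luciferase reporter U3A cells. Controls: IL-6-treated wells, 100% activation. Read-out: % activation versus median of IL-6-stimulated wells. Probe or stimulus: IL-6 stimulus at 33 ng/mL final. Timing: compound 1 h, then IL-6 6 h at 37 °C. Signal: reporter luminescence signal.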
APP 5'UTR act = activates APP 5'UTR luciferase reporter. activation, % at 2 µM. AID 1276. SH-SY5Y APP 5'UTR luciferase reporter, luminescence; zero percent = DMSO vehicle wells. 190,000 compounds, 1% hits;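 active means activation above a set limit, based on mean plus 3 SD of controls, cut at about 140% in these data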
STAT1 activator = STAT1 signaling activation | 200,000 compounds, 2.6% hits | AID 932 | NIH 3T3 STAT1-luciferase reporter, IFN-gamma, luminescence; 100% = IFN-gamma alone, no compound | activation (% of control), % at 5.5 µM;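 active means activation above the screen-wide mean activation plus 3 SD, cut at about 130% in these data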
STAT3 inh = STAT3 signaling inhibition. U3A cells, IL-6 STAT3-luciferase reporter, luminescence; host cell line lacks STAT1. inhibition, % at 5.5 µM. 190,000 compounds, 0.89% hits;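 active means inhibition above the mean inhibition across all screened compounds plus 3 SD, cut at about 44% in these data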
STAT1 blocker = inhibitors of IFN-gamma induced STAT1 signaling | NIH 3T3 STAT1-luciferase reporter, luminescence | inhibition, % at 5.5 µM | 200,000 compounds, 0.35% hits | AID 920;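 active means inhibition above a set limit, the mean inhibition across all tested compounds plus 3 SD, cut at about 34% in these data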
NF-kB expr up = raises NF-kB expression in human neuronal cells. 190,000 compounds, 1.6% hits. NF-kB reporter expression; hits give high values. fold change at 12.5 µM; in the data active means fold change above about 3.3
Numbers stand for hits; 0 = inactive; - = no result given.

SMILES	STAT3 activator	APP 5'UTR act	STAT1 activator	STAT3 inh	STAT1 blocker	NF-kB expr up
CCC(=O)Nc1cccc(NC(=O)c2cc3ccccc3o2)c1	0	0	148	0	0	0
Cc1cnc(NC(=O)c2ccco2)s1	0	0	139	0	0	0
CCOc1ccc(/C=C\C(C)=N\O)cc1	0	0	0	0	0	5.14
COc1ccc(/C(N)=N/OC(=O)Cc2cccs2)cc1OC	0	0	0	0	0	0
Oc1oc(-c2cccc3ccccc23)nc1/C=N/c1nccs1	0	0	0	0	0	0
CCOc1c(Cl)cc(C(=O)Nc2cccc(C(=O)O)c2)cc1Cl	0	0	0	0	0	0
CC(C)COc1cccc(C(=O)NC(=S)NCc2cccnc2)c1	0	0	0	0	0	0
O=S(=O)(c1ccc2oc3ccc(S(=O)(=O)N4CCCCC4)cc3c2c1)N1CCCCC1	0	0	0	0	0	0
Cc1ccc(C)c2[nH]c(=O)c(C(c3nnnn3C(C)(C)C)N3CC=C(c4ccc(F)cc4)CC3)cc12 (configuration not stated)	0	0	0	0	34.7	0
COc1ccc(N=c2oc3c(OC)cccc3cc2C(=O)NCc2ccco2)c(OC)c1	0	0	0	0	0	0
Cc1cccc(NC(=O)c2cc3ccccc3o2)c1	0	178	136	0	0	6.7
COc1ccc(-c2csc(N3N=C(C)C(C)C3=O)n2)cc1 (configuration not stated)	0	0	132	0	0	0
CCOC(=O)c1c(NC(=O)C2CCCCC2C(=O)O)sc2c1CCCCC2 (configuration not stated)	0	0	0	0	0	0
CCN=C1S/C(=C\c2ccc(-c3cccc(C(=O)O)c3)o2)C(=O)N1CC	0	185.1	0	0	0	0
CC(=O)Cc1nsc(NC(=O)c2cccc(F)c2)n1	0	0	142	0	0	0
Cc1ccc(C)n1-n1c(C)nc2sc(-c3ccccc3)cc2c1=O	0	0	0	0	0	0
CC1CCCC/C1=N\NC(=S)Nc1cccnc1 (configuration not stated)	0	0	0	0	0	4.9
On1nnc2cc(C(F)(F)F)ccc21	0	0	0	0	0	0
CCOC(=O)COn1c(=O)c(-c2cc3ccccc3o2)[n+]([O-])c2ccccc21	151	0	142	0	0	0
O=C(c1ccco1)[C@@H]1[C@@H]2C(=O)N(c3ccc(F)cc3)C(=O)[C@@H]2[C@H]2C=Cc3ccccc3N21	0	0	0	0	0	0
Cc1sc(NC(=O)/C=C/c2ccc(C(C)C)cc2)c(C#N)c1C	0	0	0	0	0	0
Clc1ccc(Sc2cc(Cl)c(-c3ccccc3)nn2)cc1	142	0	0	0	0	0
COc1cccc(-c2nnn(CC(C)=O)n2)c1	0	0	134.2	0	0	0
COCCN1C(=O)c2ccccc2C(C(=O)NCCCN2CCCC2)C1c1c[nH]c2ccccc12 (configuration not stated)	0	0	0	0	0	0
COC(=O)c1c(NC(=O)CN2CCC3(O)CCCCC3C2c2ccc(OC)cc2OC)sc(C)c1C (configuration not stated)	0	0	0	0	0	0
SMILES	STAT3 activator	APP 5'UTR act	STAT1 activator	STAT3 inh	STAT1 blocker	NF-kB expr up
O=C(Nc1cccnc1)Nc1ccc2c(c1)OCO2	0	0	0	0	0	0
CCSCc1nnc(SCC(=O)Nc2cc(F)ccc2C)n1C	0	0	0	0	0	0
c1ccc(OCCSc2nnc3sc4ccccc4n23)cc1	0	0	0	87	50	0
O=C(c1ccc(F)cc1)n1ccc(-c2cnc(-c3ccccc3)s2)n1	0	0	136	0	0	3.6
CN(C)c1ccc(NC(=S)c2ccccn2)cc1	0	0	0	98	68	0
Cc1ccc(-c2nc3cccnc3s2)cc1NS(C)(=O)=O	-	0	139	-	0	0
C=C(C)COc1ccc2c3c(c(=O)oc2c1OCC(=C)C)CCC3	0	0	0	0	0	3.5
COc1ccc(C(=O)c2ccc(Cl)c([N+](=O)[O-])c2)cc1	0	0	0	0	0	3.6
Cc1ccc(/C=N/n2cc(-c3ccccc3)[nH]c2=S)s1	0	0	129	0	0	0
CCN(CC)S(=O)(=O)c1cc(C(=O)OCC(=O)Nc2ccc(-c3nc4ccc(C)cc4s3)cc2)ccc1F	0	143.3	145.3	0	0	5.98
N/C(=N\N=C\c1ccc(O)cc1)c1nonc1N	0	0	0	0	0	5.1
COc1ccc(Cn2c(=O)c3cccnc3n(Cc3ccc([N+](=O)[O-])cc3)c2=O)cc1	0	0	0	0	0	0
CN(C(=O)c1cccs1)c1ccc(OCC(=O)N2CCC(C(N)=O)CC2)cc1	0	0	0	0	0	0
CCc1ccc(C(=O)NC2CCCCC2)s1	0	0	140.7	0	0	4.65
O=C(CSC1=NCCN1)NC(c1ccccc1)c1ccccc1	0	0	0	0	0	0
CC(O)/C=C/c1ccc2ccccc2n1 (configuration not stated)	0	0	0	0	0	0
O=C(Nc1cccc(F)c1)Nc1ccccn1	0	0	148	0	0	0
Nc1c(C(=O)Nc2ccc(Cl)cc2)oc2ccccc12	173	213	170	0	0	5.6
CN(C)C(CNC(=S)Nc1ccc(F)cc1)c1cccnc1 (configuration not stated)	0	0	0	0	0	0
Cc1cccc(-c2nnc3n2N=C(c2ccccc2)CS3)c1	0	0	0	0	0	0
COc1ccc(-c2nc(NC(=O)c3[nH]c(C)c(C(C)=O)c3C)sc2C)cc1	0	0	0	0	0	0
OC(CN1CCN(c2cccc(C(F)(F)F)c2)CC1)c1c[nH]c2ccccc12 (configuration not stated)	134.9	0	0	0	0	0
Cc1ccc(-c2cn3nc(C)c(C)nc3n2)cc1	0	0	0	0	0	4.7
CS(=O)(=O)N1CCC(Oc2ccccc2C(=O)NCCCc2cccnc2)CC1	0	0	0	0	0	0
COC(=O)c1[nH]c2ccccc2c1NC(=O)CN1CCCCCC1	0	0	0	0	0	0
SMILES	STAT3 activator	APP 5'UTR act	STAT1 activator	STAT3 inh	STAT1 blocker	NF-kB expr up
CCC(=O)Nc1ccc(NC(=O)c2ccccn2)cn1	0	0	130	0	0	0
Cc1cc(C(=O)N/N=C2\CC(=O)c3ccccc32)c(C)n1-c1ccccc1	0	0	137	0	0	0
C=CCNC(=O)COc1ccc(Br)cc1Cl	0	0	132	0	0	0
CCN1C(=O)/C(=C/C=C2/CCCN2C)OC1=S	0	0	0	0	0	0
COc1ccc(NS(=O)(=O)c2ccc3c(c2)Cc2ccccc2-3)cn1	0	0	0	0	0	0
C=CCSc1nc2ccccc2n1C(=O)/C=C/c1cc(OC)c(OC)c(OC)c1	0	0	145	0	0	0
CCN(C(=O)CSc1nnc(-c2ccc(Cl)cc2)n1C)C1CCS(=O)(=O)C1 (configuration not stated)	0	0	0	0	0	0
Cc1ccc(SCC(=O)Nc2nccs2)cc1	0	0	0	0	0	0
CCc1ccc(C(c2c(C)nn(-c3ccccc3)c2N)c2c(C)nn(-c3ccccc3)c2N)cc1	0	0	0	0	0	0
Cc1ccc(-c2nnc(SCC(N)=O)n2C)cc1	0	0	0	0	0	0
